According to ChEMBL document CHEMBL1123418, “N-imidazolylchroman-4-ones, N-imidazolyl-1-tetralones, and their alcohols as hypolipemic agents raising high-density lipoproteins” (1986):

Experiments:
Rattus norvegicus [1] = assay: Percent change in total cholesterol concentration in serum from normocholesterolemic rats at dose 200 mg/kg (po)
Rattus norvegicus [2] = assay: Percent increase in liver weight in rats when a 50 mg/Kg dose was administered; format: functional
[3] = Percent change in high density lipoprotein cholesterol
Rattus norvegicus [4] = assay: Percent change in high density lipoproteins cholesterol concentration in serum from normocholesterolemic rats at dose 200 mg/kg (po)
Rattus norvegicus [5] = assay: Percent change in low density lipoproteins cholesterol concentration in serum from normocholesterolemic rats at dose 200 mg/kg (po)
Rattus norvegicus [6] = assay: Percent change in triglyceride concentration in serum from normocholesterolemic rats at dose 200 mg/kg (po)
Rattus norvegicus [7] = organism: Rattus norvegicus; assay: Compound was tested in vitro for inhibition of Cholesterol biosynthesis in rat liver slices, % inhibition of [14C]acetate incorporation in neutral lipids at 5 e10-5 concentration; format: functional
In short: (§1)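 Liver slices (250 mg) from fed male rats were incubated in Krebs-Ringer bicarbonate, pH 7.4, with 4 mM [2-¹⁴C]acetate under 95% O₂-5% CO₂. Compounds were tested at a final 2 × 10⁻⁴ M, or 5 × 10⁻⁵ M for one compound. ¹⁴C incorporation into cholesterol and into petroleum-ether-soluble nonsaponifiable neutral lipids gave % inhibition; mean of four determinations.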

Rattus norvegicus [8] = assay: Compound was tested for Enzyme induction effect in male rats treated for 5 days at dose 50 mg/kg concentration of cytochrome […]( mmol/mg) in protein; format: functional
In short: (§2)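 Male OFA-ICO SD rats were dosed orally for 5 days, with test compounds at 50 mg/kg/day and sodium phenobarbital at 75 mg/kg/day. Liver was homogenized in 1.15% KCl-0.01 M phosphate, pH 7.5. Microsomes were spun from the 9000g supernatant at 105000g and assayed for protein, cytochrome P-450, aniline p-hydroxylation (µmol p-aminophenol/20 min) and aminopyrine N-demethylation (µmol HCHO/5 min). Liver/body weight was also recorded. Mean ± SEM of four rats; Dunnett's test.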

Rattus norvegicus [9] = assay: Compound was tested for Enzyme induction effect in male rats treated for 5 days at dose 50 mg/kg concentration of microsomal proteins(mg/g) in liver; format: functional, organism-based; parameters: dose 50 mg/kg
In short: as §2

Rattus norvegicus [10] = assay: Compound was tested for Enzyme induction effect in male rats treated for 5 days at dose 50 mg/kg aniline p-hydroxylase activity(per g) of liver; format: functional
In short: as §2

Rattus norvegicus [11] = assay: Percent increase in liver weight in rats when administered perorally; format: functional
Rattus norvegicus [12] = assay: Percent change in total cholesterol concentration in serum from hypercholesterolemic rats at dose 50 mg/kg (po); format: functional
[13] = Compound was tested for Enzyme induction effect in male rats treated for 5 days at dose 50 mg/kg ratio of % liver weight to % body weight; format: functional
In short: as §2

Rattus norvegicus [14] = assay: Percent change in high density lipoproteins cholesterol concentration in serum from hypercholesterolemic rats at dose 50 mg/kg (po); format: functional
In short: (§3)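 Rats were fed 1.5% cholesterol/0.5% cholic acid diet for 7 days, with compounds given by gavage over the last 4 days as a 0.5% Methocel suspension (0.5 mL/100 g). Rats were fasted overnight, killed on day 8 and bled under light CO₂ anesthesia. HDL was isolated by heparin-MnCl₂ precipitation (8000 rpm, 15 min, 4 °C). Total and HDL cholesterol were measured enzymatically-colorimetrically; % change vs control.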

Rattus norvegicus [15] = organism: Rattus norvegicus; assay: Compound was tested in vitro for inhibition of Cholesterol biosynthesis in rat liver slices, % inhibition of [14C]acetate incorporation in cholesterol at 5 e10-5 concentration; format: functional
In short: as §1

Rattus norvegicus [16] = assay: Compound was tested for Enzyme induction effect in male rats treated for 5 days at dose 50 mg/kg aminopyrine N-demethylase activity(per g) of liver; format: functional
In short: as §2

Rattus norvegicus [17] = assay: Percent change in total cholesterol concentration in serum from hypercholesterolemic rats at dose 21 mg/kg (po); format: functional
In short: as §3

Rattus norvegicus [18] = assay: Percent change in high density lipoproteins cholesterol concentration in serum from hypercholesterolemic rats at dose 21 mg/kg (po); format: functional
In short: as §3

Rattus norvegicus [19] = assay: Percent change in high density lipoproteins cholesterol concentration in serum from hypercholesterolemic rats at dose 30 mg/kg (po); format: functional
In short: as §3

Rattus norvegicus [20] = assay: Percent change in total cholesterol concentration in serum from hypercholesterolemic rats at dose 30 mg/kg (po); format: functional
In short: as §3

Rattus norvegicus [21] = organism: Rattus norvegicus; assay: Compound was tested in vitro for inhibition of Cholesterol biosynthesis in rat liver slices, % inhibition of [14C]acetate incorporation in cholesterol; format: functional
In short: as §1

Rattus norvegicus [22] = organism: Rattus norvegicus; assay: Compound was tested in vitro for inhibition of Cholesterol biosynthesis in rat liver slices, % inhibition of [14C]acetate incorporation in neutral lipids; format: functional
In short: as §1

Rattus norvegicus [23] = assay: Percent change in high density lipoproteins cholesterol concentration in serum from hypercholesterolemic rats at dose 10 mg/kg (po); format: functional
In short: as §3

Rattus norvegicus [24] = assay: Percent change in total cholesterol concentration in serum from hypercholesterolemic rats at dose 10 mg/kg (po); format: functional
In short: as §3

Rattus norvegicus [25] = assay: Percent change in high density lipoproteins cholesterol concentration in serum from hypercholesterolemic rats at dose 42.5 mg/kg (po); format: functional
In short: as §3

Rattus norvegicus [26] = assay: Percent change in total cholesterol concentration in serum from hypercholesterolemic rats at dose 42.5 mg/kg (po); format: functional
Rattus norvegicus [27] = assay: Percent change in total cholesterol concentration in serum from normocholesterolemic rats at dose 100 mg/kg (po)
Rattus norvegicus [28] = assay: Percent change in high density lipoproteins cholesterol concentration in serum from normocholesterolemic rats at dose 100 mg/kg (po)
Rattus norvegicus [29] = assay: Percent change in triglyceride concentration in serum from normocholesterolemic rats at dose 100 mg/kg (po)
Rattus norvegicus [30] = assay: Percent change in low density lipoproteins cholesterol concentration in serum from normocholesterolemic rats at dose 100 mg/kg (po)
Rattus norvegicus [31] = organism: Rattus norvegicus; assay: Compound was tested in vitro for inhibition of Cholesterol biosynthesis in rat liver slices, % inhibition of [14C]acetate incorporation in neutral lipids at 2 e10-4 concentration; format: functional
In short: as §1

Rattus norvegicus [32] = organism: Rattus norvegicus; assay: Compound was tested in vitro for inhibition of Cholesterol biosynthesis in rat liver slices, % inhibition of [14C]-acetate incorporation in cholesterol at 2 e10-4 concentration; format: functional
In short: as §1

Rattus norvegicus [33] = assay: Percent change in high density lipoproteins cholesterol concentration in serum from hypercholesterolemic rats at dose 37 mg/kg (po); format: functional
In short: as §3

Rattus norvegicus [34] = assay: Percent change in total cholesterol concentration in serum from hypercholesterolemic rats at dose 37 mg/kg (po); format: functional
Rattus norvegicus [35] = assay: Percent change in total cholesterol concentration in serum from hypercholesterolemic rats at dose 40 mg/kg (po); format: functional
Rattus norvegicus [36] = assay: Percent change in high density lipoproteins cholesterol concentration in serum from hypercholesterolemic rats at dose 40 mg/kg (po); format: functional
In short: as §3

Rattus norvegicus [37] = assay: Compound was tested for Enzyme induction effect in male rats treated for 5 days at dose 50 mg/kg concentration of cytochrome […]( mmol/mg) of protein; format: functional
In short: as §2

Rattus norvegicus [38] = assay: Compound was tested for Enzyme induction effect in male rats treated for 5 days at dose 50 mg/kg aminopyrine N-demethylase activity (per g) of liver; format: functional
In short: as §2

Rattus norvegicus [39] = assay: Compound was tested for Enzyme induction effect in male rats treated for 5 days at dose 50 mg/kg concentration of microsomal proteins (mg/g) of liver; format: functional, organism-based; parameters: dose 50 mg/kg
In short: as §2

Rattus norvegicus [40] = assay: Percent change in low density lipoproteins cholesterol concentration in serum from normocholesterolemic rats at dose 50 mg/kg (po)
Rattus norvegicus [41] = assay: Compound was tested for Hepatic peroxisomal proliferation effect in male rats treated for 7 days at dose 50 mg/kg palmitoyl-CoA oxidation activity(per mg) of protein; format: functional
In short: (§4)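 Male OFA-ICO SD rats received oral doses of 50 mg/kg/day for 1 week. Liver was homogenized in 0.25 M sucrose-0.01 M phosphate-0.1% ethanol, pH 7, then diluted in incubation buffer with 0.1% Triton X-100 and centrifuged. Supernatants were assayed for catalase (K, sec⁻¹), carnitine acetyltransferase (nmol CoASH/min) and cyanide-insensitive palmitoyl-CoA oxidation (nmol NAD⁺ reduced/min). Mean ± SEM of three rats; Dunnett's test.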

Rattus norvegicus [42] = assay: Compound was tested for Hepatic peroxisomal proliferation effect in male rats treated for 7 days at dose 50 mg/kg carnitine acetyl transferase activity(per mg) of protein; format: functional
In short: as §4

[43] = Compound was tested for Hepatic peroxisomal proliferation effect in male rats treated for 7 days at dose 50 mg/kg ratio of % liver weight to % body weight; format: functional
Rattus norvegicus [44] = assay: Compound was tested for Hepatic peroxisomal proliferation effect in male rats treated for 7 days at dose 50 mg/kg catalase activity (per mg) of protein; format: functional
In short: as §4

Rattus norvegicus [45] = assay: Compound was tested for Hepatic peroxisomal proliferation effect in male rats treated for 7 days at dose 50 mg/kg concentration of hepatic proteins(mg/g) in liver; format: functional, organism-based; parameters: dose 50 mg/kg
Rattus norvegicus [46] = assay: Percent change in triglyceride concentration in serum from normocholesterolemic rats at dose 50 mg/kg (po)
[47] = Compound was tested for Enzyme induction effect in male rats treated for 5 days at dose 50 mg/kg; ratio of % liver weight to % body weight; format: functional
In short: as §2

Rattus norvegicus [48] = assay: Compound was tested for its activity in diet-induced Hypercholesterolemic rats at dose 50 mg/kg after peroral administration palmitoyl-CoA oxidation activity(per mg) of protein; format: functional; details: route oral
Rattus norvegicus [49] = assay: Compound was tested for Hepatic peroxisomal proliferation effect in male rats treated for 7 days at dose 50 mg/kg protein; format: functional
Rattus norvegicus [50] = assay: Compound was tested for its activity in diet-induced Hypercholesterolemic rats at dose 50 mg/kg after peroral administration carnitine acetyl transferase activity(per mg) of protein; format: functional; details: route oral
Rattus norvegicus [51] = assay: Percent change in total cholesterol concentration in serum from hypercholesterolemic rats at dose 25 mg/kg (po); format: functional
In short: as §3

Rattus norvegicus [52] = assay: Percent change in high density lipoproteins cholesterol concentration in serum from hypercholesterolemic rats at dose 25 mg/kg (po); format: functional
In short: as §3

CCOC(=O)C(C)(C)Oc1ccc(Cl)cc1 [CLOFIBRATE]
Change (Rattus norvegicus [1]): -35%
Change (Rattus norvegicus [2]): 25%
Percent change in HDL cholesterol [3]: 13
Change (Rattus norvegicus [4]): -32%
Change (Rattus norvegicus [5]): -40%
Change (Rattus norvegicus [6]): -52%

O=C1c2ccc(O)c(Br)c2CCC1n1ccnc1 (centres undefined)
Inhibition (Rattus norvegicus [7]): 0%
Activity (Rattus norvegicus [8]): 0.98
Concentration (Rattus norvegicus [9]): 28
Activity (Rattus norvegicus [10]): 0.67
Change (Rattus norvegicus [11]): 13%
Change (Rattus norvegicus [12]): -44%
Ratio [13]: 3.24%
Change (Rattus norvegicus [14]): 109%
Inhibition (Rattus norvegicus [15]): 0%
Activity (Rattus norvegicus [16]): 1.69

CC1Oc2cc(O)c(Br)cc2C(=O)C1n1ccnc1 (centres undefined)
Change (Rattus norvegicus [17]): -10%
Change (Rattus norvegicus [11]): 1%
Change (Rattus norvegicus [18]): 2%

O=C1c2ccc(Br)cc2CCC1n1ccnc1 (centres undefined)
Change (Rattus norvegicus [11]): 31%
Change (Rattus norvegicus [19]): 228%
Change (Rattus norvegicus [20]): -84%

CCCCCCCCCCCCn1ccnc1
Inhibition (Rattus norvegicus [21]): 66%
Inhibition (Rattus norvegicus [22]): 14%

COc1ccc2c(c1)CCC(n1ccnc1)C2=O (centres undefined)
Change (Rattus norvegicus [23]): 34%
Change (Rattus norvegicus [11]): 0%
Change (Rattus norvegicus [24]): -37%

CC1Oc2ccc(C(=O)O)cc2C(=O)C1n1ccnc1 (centres undefined)
Change (Rattus norvegicus [25]): -18%
Change (Rattus norvegicus [26]): -12%
Change (Rattus norvegicus [11]): 3%

CC(C)OC(=O)C(C)(C)Oc1ccc(C(=O)c2ccc(Cl)cc2)cc1 [FENOFIBRATE]
Change (Rattus norvegicus [27]): -28%
Change (Rattus norvegicus [28]): -27%
Change (Rattus norvegicus [2]): 38%
Percent change in HDL cholesterol [3]: 7
Change (Rattus norvegicus [29]): -50%
Change (Rattus norvegicus [30]): -31%

CN(C)c1ccc2c(c1)C(=O)C(n1ccnc1)CC2 (centres undefined)
Change (Rattus norvegicus [11]): 11%
Inhibition (Rattus norvegicus [31]): 0%
Inhibition (Rattus norvegicus [32]): 55%
Change (Rattus norvegicus [33]): 69%
Change (Rattus norvegicus [34]): -37%

O=C(O)c1cccc2c1C(=O)C(n1ccnc1)CC2 (centres undefined)
Change (Rattus norvegicus [35]): -19%
Change (Rattus norvegicus [36]): -9%
Change (Rattus norvegicus [11]): -4%

O=C1c2cc(Cl)ccc2OCC1n1ccnc1 (centres undefined)
Activity (Rattus norvegicus [37]): 2.46
Activity (Rattus norvegicus [38]): 2.98
Change (Rattus norvegicus [2]): 34%
Concentration (Rattus norvegicus [39]): 42.5
Change (Rattus norvegicus [40]): -53%
Activity (Rattus norvegicus [10]): 0.93
Activity (Rattus norvegicus [41]): 4.1
Change (Rattus norvegicus [11]): 28%
Inhibition (Rattus norvegicus [31]): 0%
Activity (Rattus norvegicus [42]): 2.9
Inhibition (Rattus norvegicus [32]): 0%
Ratio [43]: 4.36%
Activity (Rattus norvegicus [44]): 42.1
Percent change in HDL cholesterol [3]: 153
Concentration (Rattus norvegicus [45]): 216
Change (Rattus norvegicus [46]): -46%
Ratio [47]: 4.4%

CCC1(c2ccccc2)C(=O)NC(=O)NC1=O [PHENOBARBITAL]
Ratio [43]: 4.32%
Concentration (Rattus norvegicus [45]): 40.6
Activity (Rattus norvegicus [48]): 1.15
Activity (Rattus norvegicus [49]): 1.92
Activity (Rattus norvegicus [50]): 4.2

CCCc1cc2c(cc1O)OC(C)C(n1ccnc1)C2=O (centres undefined)
Change (Rattus norvegicus [51]): -15%
Change (Rattus norvegicus [11]): 8%
Change (Rattus norvegicus [52]): 28%
